Published values from different studies.
Protocols differ between the studies behind these lines. pEC50, pIC50: −log10 of the molar value. Converted amounts (≈) assume the structure as drawn.

| SMILES | tested on | test | test system | setting | endpoint | result |
| --- | --- | --- | --- | --- | --- | --- |
| C[C@@H]1[C@H](O)[C@@H](C)/C=C/C=C/C=C/C=C/C=C/C=C/C=C/[C@H](O[C@@H]2O[C@H](C)[C@@H](O)[C@H](N)[C@@H]2O)C[C@@H]2O[C@](O)(C[C@@H](O)C[C@@H](O)[C@H](O)CC[C@@H](O)C[C@@H](O)CC(=O)O[C@H]1C)C[C@H](O)[C@H]2C(=O)O | Leishmania major | parasite growth, MTT |  | 72 h, promastigote | pIC50 | 5.02 |
| CCC(=CCc1c(O)cc2c(c1O)C(=O)C[C@@H](c1ccccc1O)O2)CC | HeLa | cell growth or viability, MTT |  | 30 µM, 48 h | inhibition | 9.27% |
| COc1ccc(Nc2cnnc3cc(-c4cnc(N5CCCN(C)CC5)nc4)ccc23)nc1 | Leishmania major | parasite growth |  | intracellular, amastigote | pEC50 | < 4.64 |
| CNC(=S)NN=Cc1ccc(O)c(OC)c1 | Leishmania major | parasite growth | J774.A1 | 72 h, intracellular, amastigote | pIC50 | 3.95 |
| COc1c(N2C[C@@H]3CCCN[C@@H]3C2)c(F)cc2c(=O)c(C(=O)O)cn(C3CC3)c12 | Enterococcus faecalis | microbial growth, broth dilution |  | clinical isolate | MIC50 | 0.5 µg/mL (≈ 1.25 µM) |
| CCC(=CCc1c(O)cc2c(c1O)C(=O)C[C@@H](c1ccc(O)cc1)O2)CC | HeLa | cell growth or viability, MTT |  | 100 µM, 48 h | inhibition | 99.5% |
| CC(=O)NC[C@H]1CN(c2ccc(N3CCOCC3)c(F)c2)C(=O)O1 | Enterococcus faecalis | microbial growth, broth dilution |  | clinical isolate | MIC50 | 0.5 µg/mL (≈ 1.48 µM) |
| COc1ccc(Nc2cnnc3cc(-c4cnc(N5CCN(C)CC5)nc4)ccc23)cc1Cl | Leishmania major | parasite growth |  | intracellular, amastigote | pEC50 | < 5.66 |
